bIAP inhibitor: bovine intestinal alkaline phosphatase inhibitors, primary screen, selectivity assay for TNAP inhibitor project, biochemical, bovine IAP, CDP-star luminescence; purified bovine IAP, 30 min; 190,000 tested, under 10 active; inhibition, % at 20 µM; AID 1019, 2008;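 active = over 50% inhibition of intestinal alkaline phosphatase at 20 µM in the single-dose screen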
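Assay system: bovine IAP enzyme; medium: DEA buffer 100 mM, pH 9.8, with MgCl2 1.0 mM, ZnCl2 0.02 mM; doses: 20 µM single dose; incubation: enzyme reaction for 30 min at room temperature; detection: CDP-star luminescence signal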
mIAP activ: activators of mouse IAP, primary screen, biochemical, luminescence, uHTS | muIAP, CDP-Star luminescence, 30 min; active compounds read high; 1 = vehicle-only enzyme signal, 0 = enzyme-free wells | activation factor at 10 µM | actives 0.24% (n = 330,000) | AID 2805, 2010;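 active = activation factor of at least 2 at 20 µM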
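also added = chemiluminescent substrate CDP-Star | test system = mouse IAP enzyme | signal = chemiluminescence readout | compound = DMSO-dissolved test compounds | incubation = 30 min at room temperature | benchmarks = DMSO wells, no-enzyme wells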
bIAP activator: bovine intestinal alkaline phosphatase activators, primary screen, biochemical, bovine IAP, CDP-star luminescence; alkaline phosphatase, intestinal [Bos taurus]; activation factor at 20 µM; purified bovine IAP, 30 min; active compounds read high; fold of DMSO-control signal, blank-subtracted; actives 0.17% (n = 200,000);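 active = activation factor of 2 or more at 20 µM, a signal rise over negative controls twice the positive control's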
hIAP activ: human IAP activators, primary screen, biochemical, luminescence, uHTS | Intestinal-type alkaline phosphatase (Homo sapiens), P09923 | purified human IAP, CDP-Star luminescence, 30 min; active compounds read high; 1 = vehicle-only enzyme, 0 = enzyme-free background | activation factor at 10 µM | actives 0.16% (n = 330,000) | AID 2524, 2010;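 active = activation factor of the enzyme at least 2-fold when tested at 20 µM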
Target sequence (P09923 whole entry, looked up): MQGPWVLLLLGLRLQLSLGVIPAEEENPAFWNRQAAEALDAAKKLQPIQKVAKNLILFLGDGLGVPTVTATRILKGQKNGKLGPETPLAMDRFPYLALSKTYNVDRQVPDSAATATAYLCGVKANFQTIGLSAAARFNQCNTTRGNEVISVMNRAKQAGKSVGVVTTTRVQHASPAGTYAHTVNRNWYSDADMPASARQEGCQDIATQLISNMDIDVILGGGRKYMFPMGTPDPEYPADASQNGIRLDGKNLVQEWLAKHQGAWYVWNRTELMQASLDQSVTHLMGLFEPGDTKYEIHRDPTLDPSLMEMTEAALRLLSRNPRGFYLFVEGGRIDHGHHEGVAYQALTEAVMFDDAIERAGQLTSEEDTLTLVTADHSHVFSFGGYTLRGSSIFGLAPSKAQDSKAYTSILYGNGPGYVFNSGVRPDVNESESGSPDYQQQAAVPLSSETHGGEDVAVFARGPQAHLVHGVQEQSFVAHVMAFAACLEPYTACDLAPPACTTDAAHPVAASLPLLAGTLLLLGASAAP
hIAP inh: human IAP inhibitors, primary screen, biochemical, luminescence, uHTS; inhibition, % at 10 µM; Intestinal-type alkaline phosphatase (Homo sapiens), P09923; purified IAP, CDP-Star luminescence, 30 min; actives 0.12% (n = 330,000);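 active = inhibition reaching a set limit with compound at 10 µM in the primary screen, cut at about 35% in these data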;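 note: plate controls were DMSO wells with enzyme for no effect and no-enzyme buffer wells for full effect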
mIAP block: inhibitors of mouse IAP, primary screen, biochemical, luminescence, uHTS. purified mouse IAP, CDP-Star luminescence, 30 min. inhibition, % at 10 µM. actives 0.2% (n = 330,000). AID 2806, 2010;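 active = inhibition of at least 40% at 10 µM in the primary screen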;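 note: plate controls were DMSO with enzyme for no effect and no enzyme wells for full effect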
hIAP act confirm: human IAP activators, confirmation, biochemical, luminescence, single concentration, uHTS hits | actives 10% (n = 880) | shares compounds with hIAP activ | activation (%Activity, negative = activation), % at 8.3 µM | purified IAP, CDP-Star luminescence, 30 min; active compounds read low;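 active = at least twofold enzyme activation in any of six single-dose repeats, which the averaged readout prints as negative percent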
Active calls of the source: *; · = no result given. A selection: hits, their analogues and other compounds. The true share with any hit is near 0.77%.

SMILES | bIAP inhibitor | mIAP activ | bIAP activator | hIAP activ | hIAP inh | mIAP block | hIAP act confirm
COc1cc(Cl)ccc1OCc1cc(C(=O)N2CCCCCCC2)no1 | · | 1.1 | · | 0.61 | 39* | -7 | 35
O=C(CSc1ccc(-c2cccnc2)nn1)Nc1ccc(F)c(F)c1 | · | 0.98 | · | 0.95 | 5 | 2 | ·
CC[n+]1c(/C=C/c2c[nH]c3ccccc23)ccc2cc(C)ccc21 | 30 | 0.69 | 0.7 | 0.64 | 36* | 31 | -86*
Cc1nc2c(sc(=S)n2Cc2ccco2)c(=O)n1CC(=O)Nc1cc(F)ccc1F | · | 0.97 | · | 1 | -5 | 3 | ·
Cc1nnc(SCC(=O)NCc2cccs2)n1-c1ccccc1 | 8 | 0.89 | 0.9 | 2.1* | -113 | 11 | 15
CCc1nn(CCCC(=O)NCc2ccco2)c(=O)c2cc3occc3n12 | · | 1 | · | 1.3 | -32 | -3 | ·
COc1ccc(C(=O)NC(C)c2ccc(-n3ccnc3)cc2)cc1S(=O)(=O)N1CCOCC1 (stereo unspecified) | · | 1 | · | 1.3 | -29 | -1 | ·
CC(=O)Nc1sc(N/N=C\c2ccccc2)nc1-c1cccs1 | -3 | 0.78 | 1 | 1.1 | -7 | 22 | ·
COc1ccccc1C(=O)NCC(=O)NNc1ncnc(N)c1[N+](=O)[O-] | -30 | 0.75 | 1.3 | 2.6* | -159 | 25 | -31
O=C(NNC(=O)c1ccc(Br)o1)c1csc(N2CCOCC2)n1 | · | 0.89 | · | 2.2* | -115 | 11 | 10
CCOC(=O)N1CCN(S(=O)(=O)c2c[nH]c(C(=O)OC)c2)CC1 | · | 0.96 | · | 0.92 | 8 | 4 | ·
O=C(NCC(F)(F)F)Nc1cccnc1 | 10 | 1.1 | 0.9 | 0.46 | 54* | -11 | 7
CCn1nc(NS(=O)(=O)c2ccccc2)c2cc3cc(C)ccc3nc21 | · | 0.95 | · | 1.1 | -9 | 5 | ·
Cc1ccc(N(CC(N)=O)C2SC(=O)N(C)C2=O)cc1 (stereo unspecified) | -6 | 0.91 | 1.1 | 0.35 | 65* | 9 | -76
COc1ccc(C2C(C(=O)Nc3cc(OC)c(OC)c(OC)c3)c3ccccc3C(=O)N2C)cc1 (stereo unspecified) | -123 | 2* | 2.2* | 1.4 | -36 | -102 | ·
Cc1ccc(C(=O)Nc2ncn[nH]2)cc1 | · | 0.97 | · | 2.1* | -112 | 3 | -8
NCCNc1ccc(C(=O)N2c3ccccc3Sc3ccccc32)cc1[N+](=O)[O-] | · | 0.96 | · | 3.5* | -246 | 4 | -42
Nc1c(N2CCCC2)cc(Cl)c2nonc12 | 26 | 0.88 | 0.7 | 0.65 | 35* | 12 | 41
COc1cc(/C=C2\C(=O)N(c3ccc(NC(C)=O)cc3)N=C2c2ccccc2)ccc1O | 29 | 0.7 | 0.7 | 0.63 | 37* | 30 | -8
Cc1cc(C(=O)NNC(=O)c2ccc(Cl)cc2Cl)c(C)o1 | · | 0.99 | · | 1.1 | -7 | 1 | ·
COc1ccc(N2CCN(C(=O)CCC(=O)NNc3nc4ccccc4c4nc(C)nn34)CC2)cc1 | · | 0.99 | · | 2 | -99 | 1 | ·
O=C(O)c1ccccc1C(=O)NCCCn1ccnc1 | · | 1.1 | · | 1.4 | -42 | -13 | ·
CC1(c2nnc(-c3ccc(F)cc3)o2)CC(c2ccc([N+](=O)[O-])cc2)=NO1 (stereo unspecified) | · | 0.93 | · | 1.1 | -8 | 7 | ·
CC(=O)O[C@H]1[C@H](O)[C@H](Oc2c(O)c(C)c3c4c2[C@@H](C)CC[C@@H]4[C@@H](C)C[C@H]3C=C(C)C)O[C@@H](C)[C@H]1O | · | 0.98 | · | 1.2 | -24 | 2 | ·
COc1ccc(C(=O)NNC(=O)COC(=O)c2sccc2C)cc1 | · | 0.92 | · | 1 | -5 | 8 | ·
SMILES | bIAP inhibitor | mIAP activ | bIAP activator | hIAP activ | hIAP inh | mIAP block | hIAP act confirm
CCc1ccc(/C=N/Nc2ncnc3nc[nH]c23)cc1 | · | 0.98 | · | 2.7* | -167 | 2 | 34
O=C(CCCSc1ccccc1)Nc1nc(-c2ccco2)c(-c2ccco2)s1 | -4 | · | 1 | · | · | · | ·
COc1ccc(CCNC(=O)c2cc(-c3cc(Cl)ccc3O)n[nH]2)cc1OC | · | 1.8 | · | 2.3* | -134 | -80 | -46
Cc1cc(OCC(=O)NCCCN2CCOCC2)c2c(C)cc(=O)oc2c1 | · | 0.99 | · | 1.2 | -21 | 1 | ·
COc1ccc(C2NC(=O)NC(C)=C2[N+](=O)[O-])cc1 (stereo unspecified) | · | 0.99 | · | 1.3 | -27 | 1 | ·
Cc1ccc(-c2cc(C(=O)N/N=C/c3ccccc3O)n[nH]2)o1 | · | 0.84 | · | 3.1* | -214 | 16 | 39
CCCCOCCCNC(=S)Nc1ccc(S(=O)(=O)N2CCOCC2)cc1 | · | 1.3 | · | 1.1 | -12 | -29 | ·
CCOc1ccccc1N1CC(C(=O)Nc2cc(S(C)(=O)=O)ccc2Cl)CC1=O (stereo unspecified) | · | 1.1 | · | 1.1 | -5 | -14 | ·
COc1ccc(-n2cc(CNCc3cccnc3)c(-c3cccc(F)c3)n2)cc1 | -7 | 0.98 | 1.1 | 0.94 | 6 | 2 | ·
CCOC(=O)c1cccnc1SCC(=O)N(C)c1ccccc1 | 1 | 0.99 | 1 | 0.61 | 39* | 1 | -64
CCc1cccc(CN2CCC(CNC(=O)Nc3ccc(Cl)cc3)CC2)c1 | -38 | 3.6* | 1.4 | 1.4 | -43 | -259 | ·
C[C@@H](NC(=O)c1[nH]cnc1C(=O)Nc1nccs1)c1ccccc1 | · | 0.97 | · | 2.2* | -124 | 3 | 12
Cn1ncc2c1ncn1nc(CCc3ccccc3)nc21 | 29 | 0.92 | 0.7 | 0.61 | 39* | 8 | -18
CCOC(=O)Cc1csc(NC(=O)CN2C(=O)c3ccccc3S2(=O)=O)n1 | -35 | 0.92 | 1.4 | 2.1* | -107 | 8 | 7
Cc1ccc(NC(=O)c2cc(-c3ccccc3O)n[nH]2)cc1Cl | · | 1.1 | · | 1.6 | -56 | -13 | ·
Cc1cccc(-n2nc3c(c2NC(=O)C2CC2)CS(=O)(=O)C3)c1C | · | 1.1 | · | 1.1 | -7 | -8 | ·
S=C(Nc1ccccc1Oc1ccccc1)NC1CCCC1 | -1 | 1.4 | 1 | 1.1 | -5 | -43 | ·
COC(=O)[C@]1(Cc2ccccc2)N[C@H](CN(C)C(=O)Nc2ccc(Cl)cc2)[C@@H]2C(=O)N(Cc3ccccc3)C(=O)[C@@H]21 | · | 1.2 | · | 0.93 | 7 | -24 | ·

Screening results as filed in PubChem BioAssay.
